Data: ChEMBL document CHEMBL5150048, “Synthesis and Evaluation of Polymyxins Bearing Reductively Labile Disulfide-Linked Lipids” (J Med Chem, 2022)
Starred links: 1 amine or outer side, 2 acyl side, 3 side chain; linkers in the order of their positions; H or OH if unused. Positions of bridges follow the written chain, without caps; N, C: chain ends. Non-standard residues stand in square brackets, D forms with d. Residues, ends and D or L forms follow the SMILES beside them. *: point of attachment. X2 = CC(C)CCCCC[C@@H](N[*:1])C(=O)[*:2]; S(2-cyclohexylethyl) = C1CCC(CCS*)CC1; S(3-Cl-benzyl) = Clc1cccc(CS*)c1; X3 = c1ccc(Oc2ccc(CS*)cc2)cc1; X5 = c1ccc(-c2ccc(CS*)cc2)cc1; S(3-Methylbutyl) = CC(C)CCS*; X6 = c1ccc(-c2ccc(S*)cc2)cc1; Dab = NCC[C@H](N)C(=O)O; X1 = CC(C)CCCCS*; X4 = CCCCCCS*

Legend:
Acinetobacter baumannii = assay: Antibacterial activity against Acinetobacter baumannii ATCC 19606 assessed as inhibition of bacterial growth by CLSI based broth microdilution method; type: functional
Summary of the method: (§1)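 Broth microdilution per CLSI. Colonies from overnight blood agar at 37 °C were grown in TSB to OD600 0.5. Compounds (6.4 mg/mL DMSO stock) were diluted serially in CAMHB (12.5 μg/mL Mg2+, 20 μg/mL Ca2+) in polypropylene plates and inoculated to a final 10^6 CFU/mL, then incubated at 37 °C under gas-permeable membrane. MIC is the lowest concentration without visible growth, from at least duplicate experiments.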

[1] = Stability of the compound in PBS assessed as compound remaining at 1 mg/ml incubated for 24 hrs in presence of 5 uM glutathione by RP-HPLC analysis; type: physicochemical; conditions: PBS with 5 uM glutathione, read-out: Stability
Summary of the method: (§2)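 Compound (1 mg/mL stock) was mixed 1:9 by volume with PBS glutathione stock: 5.5 μM for the low-glutathione line (7), 5.5 mM for the high-glutathione line (8). Vials were N2-flushed and held in the HPLC autosampler at RT. Samples at 0, 1, 2, 3, 4, 8, 10 and 24 h were analysed by RP-HPLC, UV 214 nm, and quantified against an external calibration curve in PBS run in duplicate.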

[2] = Stability of the compound in PBS assessed as drug degradation at 1 mg/ml incubated for 24 hrs in presence of 5 mM glutathione by RP-HPLC analysis; type: physicochemical; conditions: buffer; summary of the method: as §2
Erythrocyte = assay: Hemolytic activity in sheep erythrocytes at 128 ug/ml incubated for 1 hr by absorbance based analysis; type: toxicity, cell-based, Ovis aries; conditions: dose 128 µg/ml
Summary of the method: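 Defibrinated sheep red cells were washed four times in PBS with 0.002% Tween20 and adjusted to A415 2.5–3.0. They were mixed 1:1 by volume with compound serial dilutions (128–4 μg/mL, before mixing) and shaken 1 h at 37 °C. After centrifugation, supernatant was diluted in PBS and read at 415 nm. Values were background-corrected and given as % of 0.1% Triton X-100 lysis, from triplicates.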

[3] = Cytotoxicity against human differentiated conditionally immortalized RPTEC cells assessed as reduction in cell viability incubated for 24 hrs by PrestoBlue reagent based assay; type: toxicity; conditions: read-out: TC50
Summary of the method: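 ciPTEC (OAT-1) cells were seeded at 2.0 × 10^5 cells/mL in DMEM/F-12 with 10% FCS, insulin, transferrin, selenium, hydrocortisone, EGF and tri-iodothyronine. They were differentiated 24 h at 33 °C then 6 days at 37 °C, 5% CO2. Compounds serially diluted in serum-free medium were applied for 24 h at 37 °C, then 10% PrestoBlue in HBSS was added. Fluorescence (ex 530/em 590 nm) was background-corrected and normalized to untreated cells. TC50 came from nonlinear regression with bottom fixed at 0.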

[4] = Toxicity index, ratio of test compound TC50 to polymyxin B TC50 for cytotoxicity against human differentiated conditionally immortalized RPTEC cells incubated for 24 hrs by PrestoBlue reagent based assay; type: cell-based
Klebsiella pneumoniae = assay: Antibacterial activity against Klebsiella pneumoniae ATCC 13883 assessed as inhibition of bacterial growth by CLSI based broth microdilution method; type: functional; summary of the method: as §1
Escherichia coli = assay: Antibacterial activity against Escherichia coli ATCC 25922 assessed as inhibition of bacterial growth by CLSI based broth microdilution method; type: functional; summary of the method: as §1
Pseudomonas aeruginosa = assay: Antibacterial activity against Pseudomonas aeruginosa ATCC 27853 assessed as inhibition of bacterial growth by CLSI based broth microdilution method; type: functional; summary of the method: as §1

With `CC(C)CCSSC[C@H](N)C(=O)N[C@H](C(=O)N[C@@H](CCN)C(=O)N[C@H]1CCNC(=O)[C@H]([C@@H](C)O)NC(=O)[C@H](CCN)NC(=O)[C@H](CCN)NC(=O)[C@H](CC(C)C)NC(=O)[C@@H](Cc2ccccc2)NC(=O)[C@H](CCN)NC1=O)[C@@H](C)O` (H-C(S(3-Methylbutyl))T[Dab][Dab][Dab][dF]L[Dab][Dab]T; lactam 4-C) the MIC (Acinetobacter baumannii) was > 32 µg/mL.
In the case of `CCCCCCSSC[C@H](N)C(=O)N[C@H](C(=O)N[C@@H](CCN)C(=O)N[C@H]1CCNC(=O)[C@H]([C@@H](C)O)NC(=O)[C@H](CCN)NC(=O)[C@H](CCN)NC(=O)[C@H](CC(C)C)NC(=O)[C@@H](Cc2ccccc2)NC(=O)[C@H](CCN)NC1=O)[C@@H](C)O` (H-C(X4)T[Dab][Dab][Dab][dF]L[Dab][Dab]T; lactam 4-C), the MIC (Acinetobacter baumannii) is reported as > 32 µg/mL.
For `CC(C)C[C@@H]1NC(=O)[C@@H](Cc2ccccc2)NC(=O)[C@H](CCN)NC(=O)[C@@H](NC(=O)[C@H](CCN)NC(=O)[C@@H](NC(=O)[C@H](CSSCCC2CCCCC2)NC(=O)CN)[C@@H](C)O)CCNC(=O)[C@H]([C@@H](C)O)NC(=O)[C@H](CCN)NC(=O)[C@H](CCN)NC1=O` (H-GC(S(2-cyclohexylethyl))T[Dab][Dab][Dab][dF]L[Dab][Dab]T; lactam 5-C), the remaining at 24 h, 1 mg/ml [1] was 70%, the Stability [2] was “Unstable” and the Activity (Erythrocyte) was “Non-Toxic”.
For `CC(C)C[C@@H]1NC(=O)[C@@H](Cc2ccccc2)NC(=O)[C@H](CCN)NC(=O)[C@@H](NC(=O)[C@H](CCN)NC(=O)[C@@H](NC(=O)[C@H](CSSc2ccc(-c3ccccc3)cc2)NC(=O)CN)[C@@H](C)O)CCNC(=O)[C@H]([C@@H](C)O)NC(=O)[C@H](CCN)NC(=O)[C@H](CCN)NC1=O` (H-GC(X6)T[Dab][Dab][Dab][dF]L[Dab][Dab]T; lactam 5-C), the Activity (Erythrocyte) was “Non-Toxic”.
For `CC(C)C[C@@H]1NC(=O)[C@@H](Cc2ccccc2)NC(=O)[C@H](CCN)NC(=O)[C@@H](NC(=O)[C@H](CCN)NC(=O)[C@@H](NC(=O)[C@@H](CSSCCC2CCCCC2)NC(=O)CN)[C@@H](C)O)CCNC(=O)[C@H]([C@@H](C)O)NC(=O)[C@H](CCN)NC(=O)[C@H](CCN)NC1=O` (H-G[dC](S(2-cyclohexylethyl))T[Dab][Dab][Dab][dF]L[Dab][Dab]T; lactam 5-C), the Activity (Erythrocyte) was “Non-Toxic”.
With `CC(C)CCCCC[C@@H](N)C(=O)N[C@H](C(=O)N[C@@H](CCN)C(=O)N[C@H]1CCNC(=O)[C@H]([C@@H](C)O)NC(=O)[C@H](CCN)NC(=O)[C@H](CCN)NC(=O)[C@H](CC(C)C)NC(=O)[C@@H](Cc2ccccc2)NC(=O)[C@H](CCN)NC1=O)[C@@H](C)O` (H-[X2]T[Dab][Dab][Dab][dF]L[Dab][Dab]T; lactam 4-C) the CC50 at 24 h [3] was 82 µM and the Activity (Erythrocyte) was “Non-Toxic”.
With `CC(C)C[C@@H]1NC(=O)[C@@H](Cc2ccccc2)NC(=O)[C@H](CCN)NC(=O)[C@@H](NC(=O)[C@H](CCN)NC(=O)[C@@H](NC(=O)[C@H](N)CSSCCC2CCCCC2)[C@@H](C)O)CCNC(=O)[C@H]([C@@H](C)O)NC(=O)[C@H](CCN)NC(=O)[C@H](CCN)NC1=O` (H-[dC](S(2-cyclohexylethyl))T[Dab][Dab][Dab][dF]L[Dab][Dab]T; lactam 4-C) the Activity (Erythrocyte) was “Non-Toxic”.
In the case of `CC(C)C[C@@H]1NC(=O)[C@@H](Cc2ccccc2)NC(=O)[C@H](CCN)NC(=O)[C@@H](NC(=O)[C@H](CCN)NC(=O)[C@@H](NC(=O)[C@H](N)CSSCc2cccc(Cl)c2)[C@@H](C)O)CCNC(=O)[C@H]([C@@H](C)O)NC(=O)[C@H](CCN)NC(=O)[C@H](CCN)NC1=O` (H-[dC](S(3-Cl-benzyl))T[Dab][Dab][Dab][dF]L[Dab][Dab]T; lactam 4-C), the Activity (Erythrocyte) is reported as “Non-Toxic”.
With `CC(C)CCSSC[C@@H](N)C(=O)N[C@H](C(=O)N[C@@H](CCN)C(=O)N[C@H]1CCNC(=O)[C@H]([C@@H](C)O)NC(=O)[C@H](CCN)NC(=O)[C@H](CCN)NC(=O)[C@H](CC(C)C)NC(=O)[C@@H](Cc2ccccc2)NC(=O)[C@H](CCN)NC1=O)[C@@H](C)O` (H-[dC](S(3-Methylbutyl))T[Dab][Dab][Dab][dF]L[Dab][Dab]T; lactam 4-C) the remaining at 24 h, 1 mg/ml [1] was 70%, the Stability [2] was “Unstable” and the CC50 at 24 h [3] was 192 µM. The Activity (Erythrocyte) was “Non-Toxic”.
In the case of `CC(C)CCCCSSC[C@@H](N)C(=O)N[C@H](C(=O)N[C@@H](CCN)C(=O)N[C@H]1CCNC(=O)[C@H]([C@@H](C)O)NC(=O)[C@H](CCN)NC(=O)[C@H](CCN)NC(=O)[C@H](CC(C)C)NC(=O)[C@@H](Cc2ccccc2)NC(=O)[C@H](CCN)NC1=O)[C@@H](C)O` (H-[dC](X1)T[Dab][Dab][Dab][dF]L[Dab][Dab]T; lactam 4-C), the Activity (Erythrocyte) is reported as “Non-Toxic”.
With `CC(C)C[C@@H]1NC(=O)[C@@H](Cc2ccccc2)NC(=O)[C@H](CCN)NC(=O)[C@@H](NC(=O)[C@H](CCN)NC(=O)[C@@H](NC(=O)[C@H](N)CSSCc2ccc(Oc3ccccc3)cc2)[C@@H](C)O)CCNC(=O)[C@H]([C@@H](C)O)NC(=O)[C@H](CCN)NC(=O)[C@H](CCN)NC1=O` (H-[dC](X3)T[Dab][Dab][Dab][dF]L[Dab][Dab]T; lactam 4-C) the Activity (Erythrocyte) was “Non-Toxic”.
With `CCCCCCSSC[C@@H](N)C(=O)N[C@H](C(=O)N[C@@H](CCN)C(=O)N[C@H]1CCNC(=O)[C@H]([C@@H](C)O)NC(=O)[C@H](CCN)NC(=O)[C@H](CCN)NC(=O)[C@H](CC(C)C)NC(=O)[C@@H](Cc2ccccc2)NC(=O)[C@H](CCN)NC1=O)[C@@H](C)O` (H-[dC](X4)T[Dab][Dab][Dab][dF]L[Dab][Dab]T; lactam 4-C) the Activity (Erythrocyte) was “Non-Toxic”.
For `CC(C)C[C@@H]1NC(=O)[C@@H](Cc2ccccc2)NC(=O)[C@H](CCN)NC(=O)[C@@H](NC(=O)[C@H](CCN)NC(=O)[C@@H](NC(=O)[C@H](N)CSSCc2ccc(-c3ccccc3)cc2)[C@@H](C)O)CCNC(=O)[C@H]([C@@H](C)O)NC(=O)[C@H](CCN)NC(=O)[C@H](CCN)NC1=O` (H-[dC](X5)T[Dab][Dab][Dab][dF]L[Dab][Dab]T; lactam 4-C), the Activity (Erythrocyte) was “Non-Toxic”.
With `CC(C)C[C@@H]1NC(=O)[C@@H](Cc2ccccc2)NC(=O)[C@H](CCN)NC(=O)[C@@H](NC(=O)[C@H](CCN)NC(=O)[C@@H](N)[C@@H](C)O)CCNC(=O)[C@H]([C@@H](C)O)NC(=O)[C@H](CCN)NC(=O)[C@H](CCN)NC1=O` [POLYMYXIN B NONAPEPTIDE] (H-T[Dab][Dab][Dab][dF]L[Dab][Dab]T; lactam 3-C) the MIC (Acinetobacter baumannii) was > 32 µg/mL, the selectivity ratio at 24 h [4] was > 10 and the MIC (Klebsiella pneumoniae) was > 32 µg/mL. For the same molecule, the MIC (Escherichia coli) was > 32 µg/mL and the MIC (Pseudomonas aeruginosa) was > 32 µg/mL.
With POLYMYXIN B [listing 1 of 2 here] the Activity (Erythrocyte) was “Non-Toxic”.
POLYMYXIN B [listing 2 of 2 here] showed an MIC (Acinetobacter baumannii) of 0.25 µg/mL, an MIC (Klebsiella pneumoniae) of 0.25 µg/mL and an MIC (Escherichia coli) of 1 µg/mL. For the same molecule, the MIC (Pseudomonas aeruginosa) was 1 µg/mL.
